DAGLB inh = DAGLB lipase inhibitors, primary screen, biochemical, fluorescence, HTS. Diacylglycerol lipase-beta (Homo sapiens), Q8NCG7. HEK293T DAGLB membrane lysate, EnzChek fluorogenic substrate. inhibition, % at 5.17 µM. 0.059% of 340,000 active. AID 504411, 2011; in the data active = inhibition above about 34%;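 also: 0% = enzyme with vehicle and 100% = wells lacking enzyme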
MT1-MMP act inh = blockers of MT1-MMP proenzyme processing, primary screen, HT1080 RFP-PRO-GFP cells, GFP/RFP fluorescence | GFP/RFP ratio fluorescence, overnight; percent of plate control window, DMSO zero | GFP/RFP ratio change, % at 20 µM | 0.061% of 360,000 active | AID 651647, 2012;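 active = GFP/RFP ratio change of at least 30% with cell ATP level not reduced by more than half and red fluorescence within 50% of control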
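system = RFP-PRO-GFP reporter HT1080 cells | dosing = 20 µM single dose, 1% DMSO | timing = overnight cell settling, then overnight compound exposure, 37 °C, 5% CO2 | read-out basis = GFP/RFP fluorescence ratio | controls = DMSO and RFP-L50D-GFP cell wells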
ABCB6 inh 2 = ABCB6 transporter inhibitors, primary screen, K562-ABCB6 cells, flow cytometry, MLPCN library; ATP-binding cassette sub-family B member 6 (Homo sapiens), Q9NP58; K562-ABCB6 porphyrin accumulation, 1 h; hits give low values; fluorescence ratio to DMSO, % at 10 µM; 0.19% of 360,000 active;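 active = fluorescence ratio to DMSO below 75%, the collection mean minus 3 SD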;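 also: signal is porphyrin accumulated inside mitochondria; 100% equals median channel fluorescence of DMSO control wells; lower ratio means ABCB6 inhibition with less porphyrin fluorescence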
VLA-4 inh = inhibition in human VLA-4 binding assay, primary screen, VLA-4 allosteric modulator project, MLPCN library, flow cytometry, VLA-4 expressing cells; inhibition, % (about 7 µM as worked out from the volumes in the protocol); Integrin alpha-4 (Homo sapiens), P13612; ligand binding flow cytometry; AID 2557, 2010; 0.2% of 330,000 active; in the data active = inhibition above about 50%
Granule exo inh = LAMP-1 surface exposure blockers, TALL-104 cells – cell-based, flow cytometry, MLPCN library, primary screen. TALL-104 LAMP-1 surface exposure; cells stimulated with thapsigargin and PMA. inhibition, % at 10 µM. 0.66% of 360,000 active;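 active = inhibition above about 55%, limit read from the data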
FGF22 binding = binders of human FGF22 protein, primary screen, FGF22 synaptogenesis inhibitor project, biophysical, thermal shift, single point. Fibroblast growth factor 22 (Homo sapiens), Q9HCT0. recombinant FGF22 thermal shift, SYPRO orange fluorescence; percent of sucrose octasulfate shift, DMSO zero. activity (Tm shift, normalised), % at 9.99 µM. 1.5% of 340,000 active;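 active = mean Tm shift, scaled 0 neutral to 100 positive control, at about 1.3% or above, every replicate too, limit read from the data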
Active calls of the source: *; · = not tested or not shown. The list is not random: actives were taken first. Their share in the collection is about 2%.

SMILES	DAGLB inh	MT1-MMP act inh	ABCB6 inh 2	VLA-4 inh	Granule exo inh	FGF22 binding
O=C(N[C@H]1CC[C@@H](CCNS(=O)(=O)c2cccc(Cl)c2)O[C@H]1CO)c1ccccc1	·	·	·	·	·	0.0
COc1ccc(NC(=O)c2c(-c3ccccc3Cl)noc2C)c(OC)c1	-3.1	-3.8	97.0	2.9	11.6	·
COc1ccccc1CNC(=O)C[C@@H]1C[C@H]2c3cc(NC(=O)NC4CCCC4)ccc3O[C@H]2[C@@H](CO)O1	·	·	·	·	·	-0.5
CC(C)CC(NC(N)=O)C(=O)NCCc1ccc(Cl)cc1Cl (centres undefined)	-0.8	-3.6	97.0	-0.1	-5.1	43.9*
CC(C)NC(=O)Nc1ccc2c(c1)CC(=O)N([C@H](C)CO)C[C@H](C)[C@H](CN(C)C(=O)Nc1ccc3c(c1)OCO3)O2	·	·	·	·	·	-0.2
O=C1NC(=S)SC1=Cc1ccccc1C(=O)O	·	6.7	100.0	·	-6.0	1.6*
COc1ccc(Cc2noc(CN3CCN(c4ccc(Cl)cn4)CC3)n2)cc1OC	-0.9	2.5	91.0	7.9	16.4	0.4
COc1cccc(-n2c(=O)n(Cc3ccccc3)c(=O)c3[nH]cnc32)c1C	-1.9	3.5	97.0	-7.0	-0.5	0.0
O=C(Cc1ccc(F)cc1)Nc1cccc(-c2ccc3nncn3n2)c1	-1.6	4.7	91.0	-2.5	-0.7	43.5*
O=C(C#Cc1ccccc1)c1cccc([N+](=O)[O-])c1	8.6	4.0	71.0*	23.7	54.1	0.3
CC(=O)c1ccc(N(CC(=O)NC2CCCC2)C(=O)c2csnn2)cc1	0.4	-3.0	98.0	9.2	-9.0	43.6*
O=C(C[n+]1cc(-c2ccc(Cl)cc2)n2c1CCC2)N1c2ccccc2Sc2ccccc21	4.0	-11.3	99.0	11.6	-1.4	·
COc1ccccc1NC(=O)N[C@H]1CC[C@H](CCn2cc(-c3ccccc3)nn2)O[C@H]1CO	·	·	·	·	·	-0.2
O=C(Nc1ccccc1Cl)C(Cl)C(=O)c1ccccc1 (centres undefined)	-4.4	1.1	103.0	·	-2.6	0.0
Cc1nn(C)cc1NC(=O)C[C@@H]1CC[C@@H]2[C@H](COc3ccc(NC(=O)C4CCC4)cc3C(=O)N2C)O1	·	·	·	·	·	-0.1
CCNc1sc(S(C)(=O)=O)nc1S(=O)(=O)c1ccc(Cl)cc1	1.6	0.6	97.0	12.5	-2.3	43.4*
OCCNC(=S)Nc1ccc(Cl)c(Cl)c1	-0.3	5.2	101.0	-7.7	-0.3	1.4*
CC(C)N(Cc1nccn1C)C(=O)CCc1nnc(CCCc2ccccc2)o1	-1.3	-1.9	103.0	30.2	-1.9	44.5*
CCC(=O)N1CC2(CCN(Cc3ccc(F)cc3)CC2)c2c(n(C)c3cc(OC)ccc23)[C@H]1CO	·	·	·	·	·	0.2
CCOC(=O)c1nnc(-c2ccc(C)cc2)nc1Oc1ccc(Cl)cc1Cl	-1.0	-1.7	96.0	13.2	4.1	·
O=c1[nH]c2ccc(Cl)cc2c(O)c1Cc1ccccc1	3.2	0.2	100.0	-1.1	4.5	44.3*
CCc1ccc(S(=O)(=O)Nc2cccc(-c3ccc4nncn4n3)c2)s1	1.2	-1.0	106.0	7.1	22.4	43.2*
Cn1cc(CN2CCC(C(=O)N3CCCC3)CC2)c(-c2ccccc2F)n1	0.8	-2.5	100.0	3.3	0.0	43.0*
C=CCOc1ccc(C[C@H](N)C(=O)NC[C@H]2O[C@@H](n3cc(C)c(=O)[nH]c3=O)C[C@@H]2O)cc1	-0.6	-3.0	100.0	·	4.7	0.1
COc1cccc(CNC(=O)C2CCN(S(=O)(=O)c3ccc(-n4cnnn4)cc3)CC2)c1	-0.5	2.5	103.0	3.8	10.7	43.4*
SMILES	DAGLB inh	MT1-MMP act inh	ABCB6 inh 2	VLA-4 inh	Granule exo inh	FGF22 binding
CCN(CC)c1ccc(/C=N/NC(=O)c2cccc(S(=O)(=O)N3CCOCC3)c2)c(O)c1	4.5	2.1	95.0	13.7	1.4	43.4*
COc1ccc(NC(=S)NNC(=O)CNc2ccc(Cl)cc2)cc1	4.6	0.5	101.0	1.6	-0.1	1.4*
CCN1CCN(c2nc3ccccc3nc2C(C#N)C(=O)OC2CCCCC2)CC1 (centres undefined)	0.7	-11.2	100.0	·	11.3	·
O=c1[nH]nc(CNc2cccc(C(F)(F)F)c2)c2ccccc12	3.6	1.7	117.0	5.7	6.8	0.2
CCn1c(CNc2cccc(C(F)(F)F)c2)n[nH]c1=S	2.0	0.5	98.0	9.5	-2.5	43.4*
CC(C(=O)Nc1ccccc1-c1ccccc1)N1CCN(Cc2ccccc2)CC1 (centres undefined)	-5.2	-7.8	107.0	2.3	-0.3	43.1*
C=C(C)c1cccc(C(C)(C)NC(=O)Nc2ccc(OC)cc2)c1	-7.9	6.0	106.0	22.2	-17.4	43.4*
O=C(NC1CCCCCC1)c1cccc(S(=O)(=O)N2CCOCC2)c1	2.2	5.1	101.0	6.4	-20.2	-0.4
COc1ccccc1C(=O)Nc1ccc2c(c1)OC[C@H](C)N(C(C)=O)C[C@H](C)[C@H](OC)CN(C)C2=O	·	·	·	·	·	-0.3
Cc1ccc2nc3c(c(C(=O)OC4CCOC4=O)c2c1)CCCC3 (centres undefined)	0.1	1.8	99.0	-1.3	1.9	42.9*
C[C@@H]1CN([C@H](C)CO)C(=O)Cc2cc(NS(=O)(=O)c3ccccc3)ccc2O[C@H]1CN(C)CC1CC1	·	·	·	·	·	-0.2
COc1ccc(NC(=O)Nc2ccc3c(c2)C(=O)N([C@@H](C)CO)C[C@@H](C)[C@@H](CN(C)CC2CCCCC2)OCCCC[C@H](C)O3)cc1	·	·	·	·	·	1.3*
C[C@H]1CN([C@@H](C)CO)C(=O)Cc2cc(NS(=O)(=O)c3cccs3)ccc2O[C@@H]1CN(C)C	·	·	·	·	·	-0.3
CC1CCC(NC(=O)c2cccc(S(=O)(=O)N3CCOCC3)c2)CC1 (centres undefined)	-1.9	5.7	99.0	·	-0.2	43.0*
O=S(=O)(Nc1nc2ccccc2nc1OCC(F)(F)F)c1cccs1	0.2	-0.6	97.0	-11.5	-2.3	45.1*
O=C(Cc1ccccc1)NCC1CCCO1 (centres undefined)	-0.8	-0.6	97.0	-3.6	-0.5	·
COc1ccc(C(Nc2ccccn2)c2c(NC(=O)c3ccco3)sc(C)c2C)cc1 (centres undefined)	4.7	-8.8	96.0	-3.4	-9.4	43.7*
COc1ccc(CCN2C(=O)c3[nH]nc(-c4ccccc4O)c3C2c2cccc(Cl)c2)cc1 (centres undefined)	3.8	-10.4	107.0	-7.7	62.3*	·

Screens: PubChem BioAssay, several laboratories
